Assay outcomes from PubChem.
MrgX1 ag = agonists of human MrgX1 receptor; B-score at 10 µM; AID 588627; 310,000 tested, 0.44% active; MrgX1-HEK293 cells, Fluo-4 calcium fluorescence, agonist mode; hits give high values;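 active = calcium response B-score plate-corrected fluorescence ratio at least 3 library SD, with starting fluorescence B-score inside 5 SD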
Target sequence (Q96LB2 whole entry, looked up): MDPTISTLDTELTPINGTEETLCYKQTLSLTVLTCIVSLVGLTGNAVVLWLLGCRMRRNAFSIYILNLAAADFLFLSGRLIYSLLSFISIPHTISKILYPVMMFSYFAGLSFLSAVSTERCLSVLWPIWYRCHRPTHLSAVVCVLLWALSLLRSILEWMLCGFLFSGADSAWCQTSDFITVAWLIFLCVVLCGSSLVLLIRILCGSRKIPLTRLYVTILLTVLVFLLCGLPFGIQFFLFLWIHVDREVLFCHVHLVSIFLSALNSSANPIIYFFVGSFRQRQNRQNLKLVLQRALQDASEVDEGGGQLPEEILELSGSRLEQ
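System – MrgX1-expressing HEK293 cells · Incubation – cells plated overnight, dye loaded 0.5 h 37 °C, 0.5 h room temperature · Technique – kinetic Fluo-4 NW fluorescence of intracellular calcium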
RGS4 pot = potentiators or activators of RGS4. HEK293 M3R/inducible RGS4, carbachol calcium flux Fluo4; hits give low values. B-score at 10 µM. 310,000 tested, 0.92% active;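 active = B-score of the integrated calcium signal more than 4 SD below the library mean, with starting fluorescence not abnormally high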;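 note: negative B-score means reduced calcium response which marks RGS4 activation or potentiation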
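Test system: HEK293 cells with stable M3R and inducible RGS4; also added: carbachol at ECmax as muscarinic agonist stimulus; schedule: dye loading 30 min 37 °C, buffer rest 30 min RT; technique: kinetic calcium fluorescence imaging with Fluo4-AM dye, 2 µM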
MrgX1 antagonist = blocks BAM8-22 activation of human MrgX1 receptor; Q96LB2; MRGX1-HEK293 calcium flux, Fluo-4, BAM8-22 antagonism; hits give low values; B-score at 10 µM; 310,000 tested, 1.3% active;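 active = calcium-response B-score plate-corrected more than 3 library SD below zero, starting fluorescence within 5 deviations, no agonist response on first addition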;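 note: peak minus trough fluorescence over baseline after final BAM8-22 challenge near maximal dose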
RGS4 inh = inhibitors of human RGS4 | P49798 | 310,000 tested, 0.45% active | B-score at 10 µM | HEK293 M3R/RGS4 inducible, Fluo-4 calcium flux; hits give high values; triggered by carbachol at its EC20 | AID 463165;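 active = B-score, a plate-corrected calcium signal, over three deviations above library mean, with baseline fluorescence within five deviations of library mean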;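 note: RGS4 expression induced by doxycycline in cells with stable M3 receptor; B-score is computed from the integrated fluorescence ratio over baseline after carbachol; higher B-score means a larger calcium signal and so more RGS4 inhibition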
Target sequence (P49798 whole entry, looked up): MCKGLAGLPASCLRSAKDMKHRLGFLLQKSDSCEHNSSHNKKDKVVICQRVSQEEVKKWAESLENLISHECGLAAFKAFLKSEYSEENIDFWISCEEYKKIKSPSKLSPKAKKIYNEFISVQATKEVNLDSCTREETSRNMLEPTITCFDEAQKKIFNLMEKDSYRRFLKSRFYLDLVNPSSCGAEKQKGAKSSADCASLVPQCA
MrgX1 PAM = human MrgX1 positive allosteric modulation, primary screen; Q96LB2; MrgX1-HEK293, Fluo-4 calcium flux, FDSS; hits give high values; B-score at 10 µM; 310,000 tested, 0.63% active; AID 588675;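 active = plate-corrected calcium response at least 3 library SD above typical, normal starting fluorescence, not activating the receptor alone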;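 note: compound read alongside a low EC10 to EC30 dose of BAM8-22 agonist; peak minus trough fluorescence over baseline measured at the second addition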
KCC2 mod = modulates chloride dependent transport by human KCC2. Q9H2X9. KCC2 cells, thallium flux FluoZin-2 fluorescence. B-score of Tl+ flux slope (higher = more flux/activation; lower = inhibition) at 10 µM. 190,000 tested, 2.2% active;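 active = thallium flux slope and its plate-corrected score both differing from the plate sample mean at a set confidence after two filtering rounds, in either direction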;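 note: slope of fluorescence scaled to starting intensity during 10 to 20 s after thallium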
RGS4 block valid = validation of RGS4 inhibitors | HEK293 M3R/RGS4, carbachol calcium Fluo-4 fluorescence; carbachol added at its EC20; 0 = buffer wells, 100 = carbachol control | calcium response, % at 10 µM | shares compounds with RGS4 inh | 1,700 tested, 65% active | AID 492999;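 active = duplicate-averaged calcium response above the buffer-only control mean plus 5 SD of those controls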;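 note: integrated fluorescence ratio F max minus min over baseline F0; higher response in RGS4-induced cells means RGS4 inhibition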
RGS4 uninduced = counter-screen for RGS4 inhibitors: effect in non-induced cells | shares compounds with RGS4 inh | activity (percent), % at 10 µM | AID 493000 | HEK293 M3R non-induced, carbachol calcium Fluo-4; submaximal (EC20) carbachol stimulus; buffer wells 0%, carbachol control wells 100% | 1,900 tested, 20% active; call rule not given here;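 note: RGS4 induction absent so cells express M3R without RGS4; higher means more calcium signal and flags a non-specific hit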
M3R basal Ca ctr = signal in non-induced cells without carbachol, RGS4 inhibitor counter-screen; shares compounds with RGS4 inh; HEK293 M3R/RGS4 non-induced, Fluo-4 calcium, no carbachol; normalised: buffer wells 0%, carbachol wells 100%; calcium response (agonist-mode artifact), % at 10 µM; 1,900 tested, 22% active;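 active = duplicate-averaged calcium rise in uninduced cells above buffer wells' mean plus 5 SD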
MrgX1 ag confirm = confirmation of human MrgX1 receptor agonists. activation, % at 10 µM. 600 tested, 78% active. MrgX1-HEK293, Fluo-4 calcium fluorescence, FDSS. AID 602412. shares compounds with MrgX1 ag;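 active = calcium signal rise, corrected for plate position, at least 3 library SD high, with starting brightness within 5 such deviations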; note: reference of the scale not given here
MrgX1 allo conf = confirmation of human MrgX1 receptor positive allosteric modulators; shares compounds with MrgX1 PAM; MrgX1-HEK293, Fluo-4 calcium fluorescence, FDSS; activation (ratio percentage), % at 10 µM; 1,200 tested, 13% active; AID 602413;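 active = ratio at least 3 SD above the weak peptide control, stable starting fluorescence, no direct agonism earlier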;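 note: compound followed by low BAM8-22 agonist challenge near EC20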
MrgX1 antag conf = human MrgX1 receptor antagonism, re-confirmation screen; shares compounds with MrgX1 antagonist; MrgX1-HEK293, BAM8-22 calcium flux, Fluo-4; hits give low values; remaining BAM8-22 calcium response % of control (hits give low values), % at 10 µM; 2,300 tested, 19% active;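 active = remaining agonist calcium response no higher than 100% minus 3 SD of agonist-only control wells, with starting fluorescence near control levels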;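 note: agonist BAM8-22 given at a near maximal EC90 to ECmax level; peak minus minimum fluorescence divided by baseline after agonist addition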
HEK293 Ca flux = counter-screen for MrgX1 antagonists: effect in parental HEK293 cells; shares compounds with MrgX1 antagonist; fluorescence ratio F(max-min)/F0 at 10 µM; 4,000 tested, 2% active; Fluo-4 calcium fluorescence, FDSS;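 active = duplicate-averaged calcium fluorescence ratio at least three times the standard deviation of buffer wells, a nonspecific response in parental cells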
HEK293 Ca counter = activity in parental HEK293 cells without MrgX1. fluorescence ratio F(max-min)/F0 at 10 µM. 4,000 tested, 0.4% active. AID 624114. shares compounds with MrgX1 antagonist. parental HEK293 calcium flux, Fluo-4 fluorescence ratio; hits give high values;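 active = calcium fluorescence ratio, averaged over duplicates, at least 3 SD of the buffer-well ratio, meaning a nonspecific response in receptor-free cells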;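 note: untransfected parental HEK293 lacking MrgX1 used as counterscreen for MrgX1 allosteric activators; fluorescence change taken during the second addition on a kinetic imager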
HEK293 Ca cntr2 = MrgX1 activator counter-screen hit in parental HEK293 cells; shares compounds with MrgX1 antagonist; Fluo-4 calcium fluorescence (FDSS); hits give high values; fluorescence ratio F(max-min)/F0 at 10 µM; 4,000 tested, 8.7% active; AID 624115;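 active = calcium fluorescence ratio at least three times the spread of buffer wells, meaning a non-specific response in parental cells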
Hits are given with their value; n = inactive; x = no result given. Shown are actives, neighbours in structure and some others; about 4.7% of the full set was active somewhere.

SMILES	MrgX1 ag	RGS4 pot	MrgX1 antagonist	RGS4 inh	MrgX1 PAM	KCC2 mod	RGS4 block valid	RGS4 uninduced	M3R basal Ca ctr	HEK293 Ca flux	HEK293 Ca counter	HEK293 Ca cntr2	others
O=C1CS(=O)(=O)c2ccccc2N1	n	n	n	n	n	x	x	x	x	x	x	x
Cc1cc(C(=O)COC(=O)C2=COCCO2)c(C)n1-c1cccc(F)c1	n	n	n	n	n	x	x	x	x	x	x	x
NC(=O)c1cc2ccc(O)cc2oc1=Nc1ccccc1	x	n	x	n	x	n	n	n	n	x	x	x
O=C(CSc1ccccc1)Nc1ccc2c(c1)C(=O)NC2=O	n	n	n	n	n	x	x	x	x	x	x	x
O=C(CSc1ncnc2sc3c(c12)CCC3)N1CCOCC1	n	n	n	n	n	x	x	x	x	x	x	x
COc1cc(CNc2ccc(N3CCCC3)cc2)cc(Cl)c1OC	n	n	-6.1	n	n	n	x	33%	n	n	n	n	MrgX1 antag conf=n
Cc1ccc(NC(=O)CSC(N)=O)cc1Cl	n	n	-5	6.1	n	-3.5	12%	n	n	n	n	n	MrgX1 antag conf=85%
Cc1ccc(C(=O)Nc2ccc(N3CCN(C)CC3)cc2)c(Cl)c1	n	n	n	n	n	x	x	x	x	x	x	x
CCn1c(=O)[nH]c(=O)c2c(N)c(C(=O)c3cc(F)ccc3F)sc21	n	n	n	n	n	n	x	x	x	x	x	x
Nc1ccc(C23CC4CC(CC(O)(C4)C2)C3)cc1	n	n	n	n	n	n	x	x	x	x	x	x
COc1ccc(C2=Nn3c(nnc3-c3ccncc3)SC2)cc1OC	n	n	n	5.2	8.2	n	9.0%	n	n	n	n	n	MrgX1 allo conf=n
CN(C(=O)COC(=O)/C=C/c1ccc(C(F)(F)F)cc1)c1c(N)n(Cc2ccccc2)c(=O)[nH]c1=O	n	n	n	n	n	x	x	x	x	x	x	x
O=C(NCCN1C(=O)S/C(=C\c2ccc(Cl)c(Cl)c2)C1=O)C1COc2ccccc2O1 (centres undefined)	n	n	n	4.9	n	n	8.0%	n	n	x	x	x
CCOC(=O)[C@@H]1[C@H]2COc3cc(OC)ccc3[C@@H]2N2C(=O)N(c3cccc(Cl)c3)C(=O)[C@@]12C	n	n	n	n	n	x	n	n	n	x	x	x
COc1ccc(C(=O)CCS(=O)(=O)c2ccc(F)cc2)cc1OC	31	n	n	36	n	x	168%	28%	15%	n	n	n	MrgX1 ag confirm=141%
CC(=O)NCc1ccc(C(=O)CCl)cc1	35	n	n	6.7	n	n	40%	n	9.5%	n	n	n	MrgX1 ag confirm=197%
Cc1ccc(-c2csc(NC(=O)CSc3nc4ccccc4[nH]3)n2)cc1	x	n	x	n	x	n	x	n	n	x	x	x
COc1ccc(CS(=O)(=O)/C(Cl)=C(/Cl)C(=O)Nc2ccc(OC)nc2)cc1	47	n	n	13	n	n	57%	32%	12%	n	n	n	MrgX1 ag confirm=191%
O=C(COC(=O)/C=C/c1cccs1)Nc1nc(-c2ccccc2)cs1	n	n	n	14.8	n	n	50.5%	53.0%	n	x	x	x
COC(=O)N/N=C(\C)c1cccc(C(F)(F)F)c1	n	n	n	n	n	x	x	x	x	x	x	x
COc1ccc(C2C(C#N)=C(N)Oc3cc(O)ccc32)cc1Cl (centres undefined)	49	n	n	6.8	n	x	20%	43%	40%	n	n	n	MrgX1 ag confirm=n
COc1ccc(C(=O)NC(=S)N2CC(C)OC(C)C2)cc1 (centres undefined)	n	n	n	n	n	n	x	x	x	x	x	x
COc1ccc2c(c1OC)C(=O)OC2Nc1nc(-c2ccc([N+](=O)[O-])cc2)cs1 (centres undefined)	n	n	n	n	n	n	n	n	n	x	x	x
Cc1nonc1C1CCCN1Cc1cn[nH]c1-c1ccc(-c2ccccc2)cc1 (centres undefined)	n	n	n	n	n	n	x	x	x	x	x	x
CCOC(=O)C1CCN(Cc2cc(=O)oc3cc(C)c(Cl)cc23)CC1	n	n	n	9.26	n	x	5.0%	n	n	x	x	x
SMILES	MrgX1 ag	RGS4 pot	MrgX1 antagonist	RGS4 inh	MrgX1 PAM	KCC2 mod	RGS4 block valid	RGS4 uninduced	M3R basal Ca ctr	HEK293 Ca flux	HEK293 Ca counter	HEK293 Ca cntr2	others
COc1cc(/C=C/C(=O)c2ccc([N+](=O)[O-])o2)ccc1O	n	n	n	8.73	n	x	39.0%	n	n	x	x	x
O=C(CCN1CCc2ccccc2CC1)c1ccc2c(c1)OCCO2	38	n	n	13	n	n	20%	n	26%	n	n	n	MrgX1 ag confirm=136%
COc1ccc(C(=O)CCN2CCc3cc(OC)c(OC)cc3C2)cc1	42	n	n	n	n	n	x	n	8.5%	n	n	n	MrgX1 ag confirm=n
O=C(CCC1CCCC1)Nc1cc(C(F)(F)F)ccc1N1CCOCC1	n	n	n	n	n	x	x	x	x	x	x	x
COc1ccc(OC)c(-c2cc(C(=O)N/N=C/c3cc(OC)c(OC)cc3OC)c3ccccc3n2)c1	n	n	n	n	n	x	x	x	x	x	x	x
C[N+](C)(C)C/C=C1/COCO1	67	-9.1	n	7.3	n	n	14%	n	386%	n	n	67	MrgX1 ag confirm=328%
O=C(c1ccco1)N1CCN(C(=S)Nc2ccc(F)c(Cl)c2)CC1	n	n	n	n	n	x	x	x	x	x	x	x
COc1ccccc1CCNC(=O)C(=O)NCC1OCCN1S(=O)(=O)c1ccc(OC)c(OC)c1 (centres undefined)	n	n	n	n	n	x	x	x	x	x	x	x
Cc1sc2nc(CN(Cc3ccccc3)C(=O)NC3CCCCC3)[nH]c(=O)c2c1C	n	n	n	5.1	n	n	n	n	n	x	x	x
